From ChEMBL document CHEMBL3259767, “Design, synthesis and biological evaluation of Pontin ATPase inhibitors through a molecular docking approach” (Bioorg Med Chem Lett, 2014)
Values belong to the molecule of their own block, whether it stands above or below them. Active and inactive are the calls of the source. No cut-off for these calls is given here.

Legend:
[1] = target: RuvB-like 1 (Homo sapiens) (UniProt Q9Y265); experiment: Inhibition of human recombinant his-tagged pontin expressed in Escherichia coli BL21 assessed as reduction in inorganic phosphate release at 100 uM after 10 mins by malachite green-based colorimetric assay
RuvB-like 1 (Homo sapiens), sequence (Q9Y265 whole entry): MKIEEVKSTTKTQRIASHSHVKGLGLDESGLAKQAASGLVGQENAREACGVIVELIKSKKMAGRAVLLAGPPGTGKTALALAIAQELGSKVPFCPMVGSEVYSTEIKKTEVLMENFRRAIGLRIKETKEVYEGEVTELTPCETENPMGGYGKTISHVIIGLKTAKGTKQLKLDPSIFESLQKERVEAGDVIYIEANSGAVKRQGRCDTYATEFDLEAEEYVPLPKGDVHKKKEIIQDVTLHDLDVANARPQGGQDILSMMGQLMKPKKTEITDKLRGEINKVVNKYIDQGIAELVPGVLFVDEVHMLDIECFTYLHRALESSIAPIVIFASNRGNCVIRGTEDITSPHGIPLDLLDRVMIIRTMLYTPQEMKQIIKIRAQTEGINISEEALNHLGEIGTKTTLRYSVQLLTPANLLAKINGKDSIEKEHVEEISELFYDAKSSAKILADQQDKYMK
Outline: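 Pontin ATPase activity was measured as inorganic phosphate release by malachite green assay, with compounds tested at 100 µM.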

[2] = system: MCF7; experiment: Antiproliferative activity against human MCF7 cells at 10 uM after 72 hrs; type: functional, cell-based
Outline: (§1)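 Cells exposed to compound for 72 h. IC50 values come from KB and HL60 cells. Single-point screening was run at 10^-5 M.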

[3] = system: HCT-116; experiment: Antiproliferative activity against human HCT116 cells at 10 uM after 72 hrs; type: functional, cell-based; outline: as §1
[4] = system: HL-60; experiment: Antiproliferative activity against human HL60 cells at 10 uM after 72 hrs; type: functional, cell-based; outline: as §1
[5] = system: KB; experiment: Antiproliferative activity against human KB cells at 10 uM after 72 hrs; type: functional, cell-based; outline: as §1
[6] = system: HL-60; experiment: Induction of apoptosis in human HL60 cells assessed as caspase 3 activity measured as cleavage of DEVD at 5 uM after 24 hrs by FACS analysis relative to control; type: functional
Outline: (§2)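 Caspase 3 activity was read in HL60 cells after 24 or 48 h treatment at 5–50 µM, with doxorubicin 1 µM as positive control. Activity is expressed relative to untreated HL60, set at 100.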

[7] = system: HL-60; experiment: Antiproliferative activity against human HL60 cells after 72 hrs; type: functional, cell-based; conditions: HL-60, 72 h; outline: as §1
[8] = system: KB; experiment: Antiproliferative activity against human KB cells after 72 hrs; type: functional, cell-based; outline: as §1
[9] = Antiproliferative activity against human EPC cells after 72 hrs; type: cell-based
[10] = system: HL-60; experiment: Induction of apoptosis in human HL60 cells after 24 to 48 hrs by FACS analysis; type: functional, cell-based
Outline: (§3)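 HL60 cells were labelled with annexin and 7-AAD after 24 or 48 h exposure at 5, 20 or 50 µM, with doxorubicin 100 nM as reference. FACS sorted cells into intact, early apoptotic, late apoptotic and necrotic fractions, given as percentages.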

[11] = system: HL-60; experiment: Induction of apoptosis in human HL60 cells at 20 uM after 24 hrs by FACS analysis; type: functional, cell-based; outline: as §3
[12] = system: HL-60; experiment: Induction of apoptosis in human HL60 cells at 20 uM after 48 hrs by FACS analysis; type: functional, cell-based; outline: as §3
[13] = system: HL-60; experiment: Induction of apoptosis in human HL60 cells at 50 uM after 24 hrs by FACS analysis relative to control; type: functional; outline: as §3
[14] = system: HL-60; experiment: Induction of apoptosis in human HL60 cells assessed as caspase 3 activity measured as cleavage of DEVD at 10 uM after 24 hrs by FACS analysis relative to control; type: functional; outline: as §2
[15] = system: HL-60; experiment: Induction of apoptosis in human HL60 cells assessed as caspase 3 activity measured as cleavage of DEVD at 20 uM after 24 hrs by FACS analysis relative to control; type: functional; outline: as §2
[16] = system: HL-60; experiment: Induction of apoptosis in human HL60 cells assessed as caspase 3 activity measured as cleavage of DEVD at 50 uM after 24 hrs by FACS analysis relative to control; type: functional; outline: as §2
[17] = system: HL-60; experiment: Induction of apoptosis in human HL60 cells assessed as caspase 3 activity measured as cleavage of DEVD at 5 uM after 48 hrs by FACS analysis relative to control; type: functional; outline: as §2
[18] = system: HL-60; experiment: Induction of apoptosis in human HL60 cells assessed as caspase 3 activity measured as cleavage of DEVD at 10 uM after 48 hrs by FACS analysis relative to control; type: functional; outline: as §2
[19] = system: HL-60; experiment: Induction of apoptosis in human HL60 cells assessed as caspase 3 activity measured as cleavage of DEVD at 20 uM after 48 hrs by FACS analysis relative to control; type: functional; outline: as §2
[20] = system: HL-60; experiment: Induction of apoptosis in human HL60 cells assessed as caspase 3 activity measured as cleavage of DEVD at 50 uM after 48 hrs by FACS analysis relative to control; type: functional; outline: as §2
[21] = system: HL-60; experiment: Induction of apoptosis in human HL60 cells assessed as caspase 3 activity measured as cleavage of DEVD after 24 to 48 hrs by FACS analysis relative to control; type: functional, cell-based; outline: as §2
[22] = system: HL-60; experiment: Induction of necrosis in human HL60 cells assessed as LDH release at >20 uM after 24 hrs; type: functional, cell-based
Outline: (§4)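 Necrosis marker: LDH released into the culture medium and total LDH were measured in HL60 cells after 24 or 48 h treatment at 5–50 µM, with doxorubicin 1 µM as control.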

[23] = system: HL-60; experiment: Induction of necrosis in human HL60 cells assessed as decrease in total LDH after 48 hrs; type: functional, cell-based; outline: as §4
[24] = system: HL-60; experiment: Cell cycle arrest in human HL60 cells assessed as accumulation at subG1 phase at 5 uM after 24 hrs by propidium iodide-based flow cytometry (reference value: 1.2 %); type: functional
Outline: (§5)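 HL60 cells were treated for 24 h at 5, 20 or 50 µM, with doxorubicin 50 nM as control. DNA was stained with propidium iodide and analysed by flow cytometry. Results are the percentage of cells in subG1, G0/G1, S and G2/M.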

[25] = system: HL-60; experiment: Cell cycle arrest in human HL60 cells assessed as accumulation at subG1 phase at 20 uM after 24 hrs by propidium iodide-based flow cytometry (reference value: 1.2 %); type: functional; outline: as §5
[26] = system: HL-60; experiment: Cell cycle arrest in human HL60 cells assessed as accumulation at subG1 phase at 50 uM after 24 hrs by propidium iodide-based flow cytometry (reference value: 1.2 %); type: functional; outline: as §5
[27] = system: HL-60; experiment: Cell cycle arrest in human HL60 cells assessed as accumulation at G0/G1 phase at 5 uM after 24 hrs by propidium iodide-based flow cytometry (reference value: 47.6 %); type: functional; outline: as §5
[28] = system: HL-60; experiment: Cell cycle arrest in human HL60 cells assessed as accumulation at G0/G1 phase at 20 uM after 24 hrs by propidium iodide-based flow cytometry (reference value: 47.6 %); type: functional; outline: as §5
[29] = system: HL-60; experiment: Cell cycle arrest in human HL60 cells assessed as accumulation at G0/G1 phase at 50 uM after 24 hrs by propidium iodide-based flow cytometry (reference value: 47.6 %); type: functional; outline: as §5
[30] = system: HL-60; experiment: Cell cycle arrest in human HL60 cells assessed as accumulation at S phase at 5 uM after 24 hrs by propidium iodide-based flow cytometry (reference value: 48.7 %); type: functional; outline: as §5
[31] = system: HL-60; experiment: Cell cycle arrest in human HL60 cells assessed as accumulation at S phase at 20 uM after 24 hrs by propidium iodide-based flow cytometry (reference value: 48.7 %); type: functional; outline: as §5
[32] = system: HL-60; experiment: Cell cycle arrest in human HL60 cells assessed as accumulation at S phase at 50 uM after 24 hrs by propidium iodide-based flow cytometry (reference value: 48.7 %); type: functional; outline: as §5
[33] = system: HL-60; experiment: Cell cycle arrest in human HL60 cells assessed as accumulation at G2/M phase at 5 uM after 24 hrs by propidium iodide-based flow cytometry (reference value: 2.5 %); type: functional; outline: as §5
[34] = system: HL-60; experiment: Cell cycle arrest in human HL60 cells assessed as accumulation at G2/M phase at 20 uM after 24 hrs by propidium iodide-based flow cytometry (reference value: 2.5 %); type: functional; outline: as §5
[35] = system: HL-60; experiment: Cell cycle arrest in human HL60 cells assessed as accumulation at G2/M phase at 50 uM after 24 hrs by propidium iodide-based flow cytometry (reference value: 2.5 %); type: functional; outline: as §5
[36] = system: HL-60; experiment: Cell cycle arrest in human HL60 cells assessed as accumulation at subG1 phase after 24 hrs by propidium iodide-based flow cytometry; type: functional; outline: as §5
[37] = system: HL-60; experiment: Induction of necrosis in human HL60 cells assessed as decrease in total LDH at 1 uM after 48 hrs; type: functional, cell-based; outline: as §4

SMILES: N[C@@H](Cc1c[nH]c2ccccc12)C(=O)Nc1ccc(-c2c(O)c3ccccc3[nH]c2=O)cc1
- Activity [2]: inactive
- Activity [3]: inactive
- Activity [4]: inactive
- Activity [5]: inactive

SMILES: COc1cccc2c1C(=O)c1c(O)c3c(c(O)c1C2=O)C[C@@](O)(C(=O)CO)C[C@@H]3O[C@H]1C[C@H](N)[C@H](O)[C@H](C)O1
- Activity [37]: Active

The next lines start with results.

- inhibition [1]: inactive
SMILES: O=C(O)[C@@H](Cc1c[nH]c2ccccc12)NCc1ccc(-c2c(O)c3ccccc3[nH]c2=O)cc1
- Activity [2]: inactive
- Activity [3]: inactive
- Activity [4]: inactive
- Activity [5]: inactive

- inhibition [1]: Active
- IC50 [7]: 15 µM
- IC50 [8]: 9 µM
SMILES: N[C@@H](Cc1c[nH]c2ccccc12)C(=O)Nc1ccc(-c2c(O)c(-c3ccccc3)c[nH]c2=O)cc1
- Activity [6]: 116%
- Activity [2]: Active
- Activity [3]: Active
- Activity [4]: Active
- Activity [5]: Active
- IC50 [9]: 25 µM
- Activity [10]: Dose-dependent effect
- Activity [11]: Active
- Activity [12]: Active
- Activity [13]: 95%
- Activity [14]: 111%
- Activity [15]: 134%
- Activity [16]: 306%
- Activity [17]: 119%
- Activity [18]: 131%
- Activity [19]: 247%
- Activity [20]: 169%
- Activity [21]: Dose-dependent effect
- Activity [22]: Active
- Activity [23]: Dose-dependent effect
- Activity [24]: 2.7%
- Activity [25]: 10.9%
- Activity [26]: 69.5%
- Activity [27]: 48.3%
- Activity [28]: 46.8%
- Activity [29]: 14.7%
- Activity [30]: 44.7%
- Activity [31]: 34.4%
- Activity [32]: 14.6%
- Activity [33]: 4.3%
- Activity [34]: 8%
- Activity [35]: 1.3%
- Activity [36]: Dose-dependent effect

- inhibition [1]: inactive
SMILES: O=C(O)[C@H](Cc1c[nH]c2ccccc12)NCc1ccc(-c2c(O)c3ccccc3[nH]c2=O)cc1
- Activity [2]: inactive
- Activity [3]: inactive
- Activity [4]: inactive
- Activity [5]: inactive
